Test results reported in ChEMBL document CHEMBL1147826, “Activity of B-nor analogues of neurosteroids on the GABA(A) receptor in primary neuronal cultures” (J Med Chem, 2006).
The source made the active and inactive calls. The calls are words filed in the database; no cut-off is given here.

Assays:
[1] = molecular target: T1, GABA-A receptor; anion channel (Mus musculus) (UniProt Q8BHJ7+P26048+Q8QZW7+P50571+Q9R0Y8+P22723+A2AMW3+P62812+Q9JLF1+P26049+P22933+Q9D6F4+P63080+P27681+P16305); test: Effect on GABA-A-induced 36chloride ion influx in mouse embryo cortical neurons at 10 uM relative to basal value; type: functional
In short: (§1)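 Primary cortical neurons from 16-day mouse embryos, cultured 7-9 days with 5 µM fluorodeoxyuridine/20 µM uridine to block glia. 45 min preincubation in Earle's salt solution pH 7.4 at 36.8 °C, then 10 min at room temperature. 7 s uptake of 36Cl (0.2-0.7 µCi/mL) with or without 5 µM GABA plus steroid. Basal uptake measured without GABA or steroid. Lysate counted by scintillation.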

[2] = molecular target: T1, GABA-A receptor; anion channel (Mus musculus); test: (§2) Increase in [3H]flunitrazepam binding to GABA-A receptor in mouse embryo cortical neurons; type: protein-complex assay
In short: (§3)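 Intact mouse embryonic cortical neurons at 7-9 days in vitro, washed into HEPES buffer pH 7.3. Incubated 30 min at 25 °C with 1.3-2.0 nM [3H]flunitrazepam and steroid (1 nM-30 µM, DMSO <0.5% final). Nonspecific binding taken with 20 µM diazepam; 100 µM GABA as positive control. Data as % of control binding. EC50 from sigmoid fits of at least six concentrations in triplicate, 3-5 independent curves.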

Cortical neurone [3] = test: Loss of viability of cortical neuron at 10 uM after 72 hrs; type: functional, cell-based; conditions: Mus musculus
In short: (§4)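 Mouse embryonic cortical neuron cultures exposed to steroid at 10 µM for 72 h, or 100 µM for 24 or 72 h. MTT (250 µg/mL in HEPES buffer) for 15 min at 37 °C, formazan dissolved in 5% SDS and read at 560 nm. Expressed as % of untreated controls. Two independent experiments in triplicate.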

Cortical neurone [4] = test: Loss of viability of cortical neuron at 100 uM after 24 hrs; type: functional, cell-based; conditions: Mus musculus; in short: as §4
[5] = molecular target: T1, GABA-A receptor; anion channel (Mus musculus); test: Effect on 36chloride ion influx in mouse embryo cortical neurons in absence of GABA-A at 10 uM relative to basal value; type: functional; in short: as §1
[6] = molecular target: GABA-A receptor; anion channel; test: as §2; type: protein-complex assay; in short: as §3
[7] = molecular target: GABA-A receptor; anion channel (Rattus norvegicus) (UniProt O09028+P15431+P18506+P18508+P19969+P20236+P23574+P23576+P28471+P28473+P30191+P62813+P63079+P63138+Q91ZM7+Q9ES14); test: Inhibition of [35S]TBPS binding to GABA-A receptor in Wistar rat brain membrane at 10 uM; type: cell membranes
In short: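 Whole-brain membranes from adult male Wistar rats in 20 mM KH2PO4/200 mM KCl, pH 7.4. Incubated 60 min at 37 °C with 2 nM [35S]TBPS, 1 µM GABA and steroid. Nonspecific binding defined with 200 µM picrotoxinin. Results expressed as % of DMSO controls.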

Cortical neurone [8] = test: Loss of viability of cortical neuron at 100 uM after 72 hrs; type: functional, cell-based; conditions: Mus musculus; in short: as §4

Structure (SMILES): CC(=O)[C@H]1CC[C@H]2[C@@H]3[C@@H]4O[C@@]45C[C@H](O)CC[C@]5(C)[C@H]3CC[C@]12C
- Activity [1]: 103%
- Activity [2]: inactive

Structure (SMILES): CC(=O)[C@H]1CC[C@H]2[C@@H]3C(=O)N[C@H]4C[C@H](O)CC[C@]4(C)[C@H]3CC[C@]12C
- Activity [1]: 81%
- Activity [2]: inactive

Structure (SMILES): CC(=O)[C@H]1CC[C@H]2[C@@H]3CC(=O)[C@H]4C[C@H](O)CC[C@]4(C)[C@H]3CC[C@]12C
- Activity [1]: 100%
- Activity [2]: inactive

Structure (SMILES): CC(=O)[C@H]1CC[C@H]2[C@H]3C(=C4CC[C@@H](O)C[C@@]4(C)[C@H]3O)CC[C@]12C
- Activity [1]: 76%
- Activity [2]: inactive

Structure (SMILES): CC(=O)[C@H]1CC[C@H]2[C@@H]3CC=C4C[C@H](O)CC[C@]4(C)[C@H]3CC[C@]12C
- Activity [1]: 131%

Structure (SMILES): CC(=O)[C@H]1CC[C@H]2[C@@H]3CN[C@H]4C[C@H](O)CC[C@]4(C)[C@H]3CC[C@]12C
- Activity [1]: 86%
- Activity [2]: inactive

Structure (SMILES): CC(=O)[C@H]1CC[C@H]2[C@@H]3C[C@@H]4C[C@H](O)CC[C@]4(C)[C@H]3CC[C@]12C
- Activity (Cortical neurone [3]): inactive
- Activity [1]: 172%
- Activity (Cortical neurone [4]): inactive
- Activity [5]: 1.7%
- Log EC50 [6]: -6.03

Structure (SMILES): CC(=O)[C@H]1CC[C@H]2[C@@H]3C(=O)[C@H]4C[C@H](O)CC[C@]4(C)[C@H]3CC[C@]12C
- Activity [1]: 82%
- Activity [2]: inactive

Structure (SMILES): CC(=O)[C@H]1CC[C@H]2[C@@H]3CC[C@@H]4C[C@H](O)CC[C@]4(C)[C@H]3CC[C@]12C [ELTANOLONE]
- Activity [1]: 162%
- Log EC50 [6]: -5.93

Structure (SMILES): CC(=O)[C@H]1CC[C@H]2[C@@H]3C(=O)C[C@H]4C[C@H](O)CC[C@]4(C)[C@H]3CC[C@]12C
- Activity [1]: 90%
- Activity [2]: inactive

Structure (SMILES): CC(=O)[C@H]1CC[C@H]2[C@@H]3C[C@H]4C[C@H](O)CC[C@]4(C)[C@H]3CC[C@]12C
- Activity (Cortical neurone [3]): inactive
- Activity [1]: 199%
- inhibition [7]: 33%
- Activity (Cortical neurone [4]): inactive
- Activity [5]: 1.7%
- Log EC50 [6]: -6.61

Structure (SMILES): CC(=O)[C@H]1CC[C@H]2[C@@H]3[C@H]4O[C@]45C[C@@H](O)CC[C@]5(C)[C@H]3CC[C@]12C
- Activity [1]: 99%
- Activity [2]: inactive

Structure (SMILES): CC(=O)[C@H]1CC[C@H]2[C@@H]3[C@H]4O[C@]45C[C@H](O)CC[C@]5(C)[C@H]3CC[C@]12C
- Activity [1]: 104%
- Activity [2]: inactive

Structure (SMILES): CC(=O)[C@H]1CC[C@H]2[C@@H]3CC[C@H]4C[C@H](O)CC[C@]4(C)[C@H]3CC[C@]12C [BREXANOLONE]
- Activity (Cortical neurone [3]): inactive
- Activity [1]: 164%
- Activity (Cortical neurone [4]): inactive
- Log EC50 [6]: -6.06
- Activity (Cortical neurone [8]): Active
